Assay results published in ChEMBL document CHEMBL2034944, “Cytotoxic and anti-inflammatory triterpenoids from Toona ciliata” (J Nat Prod, 2012).
pIC50: −log10 of the molar value.

Legend:
Format in all cases: functional, cell-based
[1] = Cytotoxicity against multidrug-resistant human MCF7/ADR cells after 48 hrs by MTT assay; details: NCI/ADR-RES
Summary of the method: (§1)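 MTT assay; cells grown in RPMI-1640 or DMEM with 10% FBS, 37 °C, 5% CO2. Adherent cells allowed to attach 12 h before dosing; suspension cells seeded just before dosing at 1 × 10^5 cells/mL. Exposure at 0.1, 1, 10, 100 and 500 μM in triplicate for 48 h. 5-fluorouracil and doxorubicin as positive controls. IC50 by Reed and Muench method.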

[2] = Cytotoxicity against human KB/VCR cells after 48 hrs by MTT assay; summary of the method: as §1
MCF7 = test: Cytotoxicity against human MCF7 cells after 48 hrs by MTT assay; details: MCF7, 48 h; summary of the method: as §1
KB = test: Cytotoxicity against human KB cells after 48 hrs by MTT assay; summary of the method: as §1
SMMC-7721 = test: Cytotoxicity against human SMMC7721 cells after 48 hrs by MTT assay; details: SMMC-7721, 48 h; summary of the method: as §1
K562 = test: Cytotoxicity against human K562 cells after 48 hrs by MTT assay; details: K562, 48 h; summary of the method: as §1
RAW264.7 = test: Antiinflammatory activity in mouse RAW264.7 cells assessed as inhibition of LPS-induced nitric oxide production pretreated for 2 hrs before LPS challenge measured after 18 hrs by Griess method
Summary of the method: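 RAW 264.7 mouse macrophages in RPMI 1640 with 10% heat-inactivated FBS, penicillin/streptomycin, 37 °C, 5% CO2. Seeded 1 × 10^5 per well, 24 h, then pretreated 2 h with compounds at 40, 20, 10, 5, 2.5 μM (DMSO ≤0.1% final). LPS 2 μg/mL for 18 h. Supernatant nitrite read with Griess reagent at 540 nm against NaNO2 standard curve; n = 4; IC50.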

Row | SMILES | pIC50 [1] | pIC50 [2] | pIC50 (MCF7) | pIC50 (KB) | pIC50 (SMMC-7721) | pIC50 (K562) | pIC50 (RAW264.7)
1 | COc1cccc2c1C(=O)c1c(O)c3c(c(O)c1C2=O)C[C@@](O)(C(=O)CO)C[C@@H]3O[C@H]1C[C@H](N)[C@H](O)[C@H](C)O1 [DOXORUBICIN] | < 4.30 | 6.35 | – | – | – | – | –
2 | CC1(C)C(=O)C=C[C@]2(C)C3=CC[C@@]4(C)[C@H](C5=CC(=O)OC5O)C[C@H]5O[C@]54[C@]3(C)C(=O)C[C@@H]12 (stereo partly specified) [TOONACILIATAVARIN F] | < 4.30 | < 4.30 | < 4.30 | < 4.30 | < 4.30 | < 4.30 | 4.54
3 | C[C@@H]1C[C@H]2[C@@H]3CCC4=CC(=O)C=C[C@]4(C)[C@@]3(F)[C@@H](O)C[C@]2(C)[C@@]1(O)C(=O)CO [DEXAMETHASONE] | – | – | – | – | – | – | 6.01
4 | CC(=O)O[C@@H]1C[C@H]2C(C)(C)C(=O)C=C[C@]2(C)[C@H]2[C@H](O)C[C@]3(C)C(=CC[C@H]3[C@H]3COC(C)(C)[C@@H](O)[C@H](O)C3)[C@@]21C [TOONACILIATAVARIN C] | < 4.30 | < 4.30 | < 4.30 | < 4.30 | < 4.30 | < 4.30 | 4.96
5 | CC(=O)O[C@@H]1C[C@H]2C(C)(C)C(=O)C=C[C@]2(C)[C@H]2[C@H](O)C[C@]3(C)C(=CC[C@H]3[C@H]3CO[C@@H](C(C)(C)O)[C@H](O)C3)[C@@]21C [TOONACILIATAVARIN B] | < 4.30 | < 4.30 | < 4.30 | < 4.30 | < 4.30 | < 4.30 | 5.10
6 | C[C@@H]([C@@H](O)[C@H](O)[C@H](O)C(C)(C)O)[C@@H]1CC[C@]2(C)C3=CC[C@H]4C(C)(C)C(=O)CC[C@]4(C)[C@H]3CC[C@@]12C | 4.65 | 4.49 | 4.77 | 4.99 | 4.71 | 4.95 | –
7 | CC(C)(O)[C@@H]1OC[C@H]([C@@H]2CC=C3[C@]4(C)C(=O)C[C@H]5C(C)(C)C(=O)C=C[C@]5(C)[C@H]4[C@H](O)C[C@]32C)C[C@H]1O [TOONACILIATAVARIN A] | < 4.30 | < 4.30 | < 4.30 | < 4.30 | < 4.30 | < 4.30 | 5.03
8 | O=c1[nH]cc(F)c(=O)[nH]1 [FLUOROURACIL] | < 4.00 | 4.48 | < 4.00 | 5.17 | < 4.00 | 5.68 | –
9 | CC1(C)C(=O)C=C[C@]2(C)C3=CC[C@@]4(C)[C@H](C5=CC(O)OC5=O)C[C@H]5O[C@]54[C@]3(C)C(=O)C[C@@H]12 (stereo partly specified) [TOONACILIATAVARIN G] | < 4.30 | < 4.30 | < 4.30 | < 4.30 | < 4.30 | < 4.30 | 4.82
10 | C=C1[C@@H]([C@@]2(C)C=CC(=O)C(C)(C)[C@@H]2CC(=O)OC)[C@@H](OC(C)=O)[C@H](OC(C)=O)[C@@]2(C)[C@H](C3=CC(=O)OC3O)C[C@H]3O[C@]132 (stereo partly specified) | – | – | – | – | – | – | 4.41
11 | CC1(C)OC[C@H]([C@@H]2CC[C@]3(C)C4=CC[C@H]5C(C)(C)[C@@H](O)CC[C@]5(C)[C@H]4CC[C@@]23C)C[C@@H](O)[C@@H]1O [TOONACILIATAVARIN D] | < 4.30 | < 4.30 | < 4.30 | 4.40 | 4.50 | 4.37 | 4.48
12 | C=C1[C@@H]([C@@]2(C)C=CC(=O)C(C)(C)[C@@H]2CC(=O)OC)[C@@H](OC(C)=O)[C@H](OC(C)=O)[C@@]2(C)[C@H](C3=CC(O)OC3=O)C[C@H]3O[C@]132 (stereo partly specified) | – | – | – | – | – | – | 4.38
13 | C=C1[C@@H]([C@@]2(C)C=CC(=O)C(C)(C)[C@@H]2CC(=O)OC)[C@H](OC(C)=O)[C@H](OC(C)=O)[C@@]2(C)[C@H](C3=CCOC3=O)C[C@H]3O[C@]132 | < 4.30 | < 4.30 | < 4.30 | < 4.30 | < 4.30 | < 4.30 | 4.68
